Experimental data: ChEMBL document CHEMBL1152541, “Staurosporine tethered peptide ligands that target cAMP-dependent protein kinase (PKA): optimization and selectivity profiling” (Bioorg Med Chem, 2009)
Blank lines part the entries; values can stand above or below the compound they belong to. *1 amine or outer side, *2 acyl side, *3 side chain or, on linkers, in order; H or OH if unused. Where a SMILES comes first, the peptide text is derived from it. Bridges are numbered along the chain shown (N, C = ends). [ ]: non-standard residue; d: D form. The star is where a group is joined. Staurosporine = CO[C@@H]1[C@H](N(C)*)C[C@H]2O[C@]1(C)n1c3ccccc3c3c4c(c5c6ccccc6n2c5c31)C(=O)NC4; Suc = O=C(CCC(=O)[*:2])[*:1]; Dap = NC[C@H](N)C(=O)O; βAla = NCCC(=O)O

Tests used:
[1] = target: Cyclin-dependent kinase 9 (Homo sapiens) (UniProt P50750); assay: Binding affinity to human CDK9 at 500 nM by cell-based competition binding assay relative to control in presence of DTT
How it was run: (§1)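 Commercial (Ambit) competitive kinase-binding panel of 90 kinases measured the binding profile. Run under reducing conditions of 7.5 mM DTT. Binding is expressed relative to control.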

[2] = tested on: Epidermal growth factor receptor (Homo sapiens), P00533 [L858R]; assay: Binding affinity to human EGFR L858R mutant at 500 nM by cell-based competition binding assay relative to control in presence of DTT; how it was run: as §1
[3] = target: Cyclin-dependent kinase 2 (Homo sapiens) (UniProt P24941); assay: Binding affinity to human CDK2 at 500 nM by cell-based competition binding assay relative to control in presence of DTT
How it was run: (§2)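 Kinase binding profiling ran on a commercial (Ambit) competitive binding screen against a panel of 90 kinases. The screen used reducing conditions with 7.5 mM DTT. To withstand the DTT, the bivalent ligand was tested as its amide isostere, with the disulfide replaced. A staurosporine derivative carrying a 3 β-alanine linker was run as the reference compound.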

[4] = target: Dual specificity mitogen-activated protein kinase kinase 2 (Homo sapiens) (UniProt P36507); assay: Binding affinity to human MEK2 at 500 nM by cell-based competition binding assay relative to control in presence of DTT
[5] = target: Serine/threonine-protein kinase PLK3 (Homo sapiens) (UniProt Q9H4B4); assay: Binding affinity to human PLK3 at 500 nM by cell-based competition binding assay relative to control in presence of DTT
[6] = Ratio of compound IC50 to bivalent ligand 1 IC50 for PKA
[7] = tested on: Mast/stem cell growth factor receptor Kit (Homo sapiens), P10721 [V559D,T670I]; assay: Binding affinity to human KIT V559D,T670I mutant at 200 nM by cell-based competition binding assay relative to control in presence of DTT
How it was run: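 Competition binding screen (Ambit) across a panel of 90 kinases, scoring test ligand displacement of each kinase's binding relative to control. The screen ran under reducing conditions with 7.5 mM DTT.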

[8] = target: Casein kinase I isoform delta (Homo sapiens) (UniProt P48730); assay: Binding affinity to human CSNK1D at 200 nM by cell-based competition binding assay relative to control in presence of DTT; how it was run: as §1
[9] = target: Serine/threonine-protein kinase PLK1 (Homo sapiens) (UniProt P53350); assay: Binding affinity to human PLK1 at 200 nM by cell-based competition binding assay relative to control in presence of DTT
[10] = target: Dual specificity mitogen-activated protein kinase kinase 2 (Homo sapiens) (UniProt P36507); assay: Binding affinity to human MEK2 at 200 nM by cell-based competition binding assay relative to control in presence of DTT
[11] = target: T1, Testis-specific serine/threonine-protein kinase 1 (Homo sapiens) (UniProt Q9BXA7); assay: Binding affinity to human TSSK1 at 200 nM by cell-based competition binding assay relative to control in presence of DTT
T1 sequence (whole entry): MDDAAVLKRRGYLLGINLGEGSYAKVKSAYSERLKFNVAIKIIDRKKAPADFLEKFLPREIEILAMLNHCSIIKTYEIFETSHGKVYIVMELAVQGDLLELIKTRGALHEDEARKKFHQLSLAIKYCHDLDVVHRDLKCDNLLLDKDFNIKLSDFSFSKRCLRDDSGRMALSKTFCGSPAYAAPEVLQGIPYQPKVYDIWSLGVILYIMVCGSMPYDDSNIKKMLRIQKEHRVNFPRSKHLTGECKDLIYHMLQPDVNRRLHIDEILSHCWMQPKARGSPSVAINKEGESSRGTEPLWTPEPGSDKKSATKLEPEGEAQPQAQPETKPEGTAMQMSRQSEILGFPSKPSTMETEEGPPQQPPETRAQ

[12] = target: Cyclin-dependent kinase 19 (Homo sapiens) (UniProt Q9BWU1); assay: Binding affinity to human CDK11 at 50 nM by cell-based competition binding assay relative to control in presence of DTT; how it was run: as §2
Sequence of Cyclin-dependent kinase 19 (Homo sapiens) (Q9BWU1 whole entry): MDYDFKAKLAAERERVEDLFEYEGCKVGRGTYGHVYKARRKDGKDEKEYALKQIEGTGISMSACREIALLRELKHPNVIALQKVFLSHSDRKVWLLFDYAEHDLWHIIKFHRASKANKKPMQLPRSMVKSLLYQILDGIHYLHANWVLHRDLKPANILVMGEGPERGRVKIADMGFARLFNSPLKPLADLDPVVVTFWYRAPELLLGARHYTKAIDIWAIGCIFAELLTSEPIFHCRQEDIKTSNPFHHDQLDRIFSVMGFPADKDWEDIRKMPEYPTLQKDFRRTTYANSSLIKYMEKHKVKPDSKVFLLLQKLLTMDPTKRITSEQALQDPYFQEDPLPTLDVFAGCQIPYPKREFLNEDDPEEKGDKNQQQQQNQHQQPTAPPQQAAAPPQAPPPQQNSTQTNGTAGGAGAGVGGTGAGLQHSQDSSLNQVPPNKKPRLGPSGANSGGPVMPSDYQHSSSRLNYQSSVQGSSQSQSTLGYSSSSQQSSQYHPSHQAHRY

Sequence of Dual specificity mitogen-activated protein kinase kinase 2 (Homo sapiens) (P36507 whole entry): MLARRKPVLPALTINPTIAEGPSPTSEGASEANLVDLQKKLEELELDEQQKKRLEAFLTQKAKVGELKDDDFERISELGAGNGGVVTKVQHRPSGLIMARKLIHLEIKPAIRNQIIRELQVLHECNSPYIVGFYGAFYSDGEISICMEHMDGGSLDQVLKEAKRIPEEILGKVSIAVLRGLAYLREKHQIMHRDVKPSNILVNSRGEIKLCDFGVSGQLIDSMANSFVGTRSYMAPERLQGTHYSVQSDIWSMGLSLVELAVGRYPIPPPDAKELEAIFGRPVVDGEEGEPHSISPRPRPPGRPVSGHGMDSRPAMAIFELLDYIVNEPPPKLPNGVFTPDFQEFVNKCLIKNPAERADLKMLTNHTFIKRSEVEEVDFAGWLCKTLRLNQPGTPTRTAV
Sequence of Cyclin-dependent kinase 9 (Homo sapiens) (P50750 whole entry): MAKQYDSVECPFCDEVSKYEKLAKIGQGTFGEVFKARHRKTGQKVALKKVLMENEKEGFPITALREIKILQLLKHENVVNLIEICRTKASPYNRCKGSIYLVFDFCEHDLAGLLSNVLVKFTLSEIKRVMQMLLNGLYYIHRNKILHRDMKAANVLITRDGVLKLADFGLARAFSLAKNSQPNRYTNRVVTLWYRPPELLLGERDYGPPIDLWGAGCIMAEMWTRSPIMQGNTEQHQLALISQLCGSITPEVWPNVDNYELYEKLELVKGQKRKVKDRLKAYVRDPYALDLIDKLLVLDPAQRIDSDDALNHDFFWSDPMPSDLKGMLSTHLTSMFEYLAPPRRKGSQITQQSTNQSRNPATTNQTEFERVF
Sequence of Casein kinase I isoform delta (Homo sapiens) (P48730 whole entry, looked up, canonical isoform): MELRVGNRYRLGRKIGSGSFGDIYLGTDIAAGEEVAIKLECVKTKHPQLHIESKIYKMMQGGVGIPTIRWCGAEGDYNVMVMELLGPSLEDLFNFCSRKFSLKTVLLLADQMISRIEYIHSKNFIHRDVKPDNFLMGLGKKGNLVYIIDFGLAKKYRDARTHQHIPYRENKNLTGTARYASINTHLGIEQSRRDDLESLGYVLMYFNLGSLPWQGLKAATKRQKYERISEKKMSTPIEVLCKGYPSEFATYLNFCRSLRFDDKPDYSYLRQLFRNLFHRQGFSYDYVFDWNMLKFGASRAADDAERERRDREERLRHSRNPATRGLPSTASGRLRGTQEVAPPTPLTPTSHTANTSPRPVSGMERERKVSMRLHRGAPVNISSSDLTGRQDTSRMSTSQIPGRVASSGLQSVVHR
Sequence of Serine/threonine-protein kinase PLK1 (Homo sapiens) (P53350 whole entry): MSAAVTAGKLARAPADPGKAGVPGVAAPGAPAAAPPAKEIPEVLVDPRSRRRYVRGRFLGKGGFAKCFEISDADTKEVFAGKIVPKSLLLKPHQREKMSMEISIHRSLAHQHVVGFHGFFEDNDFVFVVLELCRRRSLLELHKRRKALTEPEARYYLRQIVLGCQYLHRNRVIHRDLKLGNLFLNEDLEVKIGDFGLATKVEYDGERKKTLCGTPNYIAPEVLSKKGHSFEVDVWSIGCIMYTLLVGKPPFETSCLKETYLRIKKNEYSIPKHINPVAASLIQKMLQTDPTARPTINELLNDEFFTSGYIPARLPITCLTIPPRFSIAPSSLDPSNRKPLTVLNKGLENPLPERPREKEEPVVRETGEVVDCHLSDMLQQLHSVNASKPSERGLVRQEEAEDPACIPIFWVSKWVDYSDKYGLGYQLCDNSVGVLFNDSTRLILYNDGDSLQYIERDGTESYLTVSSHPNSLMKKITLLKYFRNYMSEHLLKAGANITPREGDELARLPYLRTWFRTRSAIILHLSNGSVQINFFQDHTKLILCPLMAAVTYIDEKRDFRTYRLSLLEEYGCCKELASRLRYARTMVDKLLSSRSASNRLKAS
Sequence of Mast/stem cell growth factor receptor Kit (Homo sapiens), P10721 [V559D,T670I] (P10721 whole entry V559D/T670I): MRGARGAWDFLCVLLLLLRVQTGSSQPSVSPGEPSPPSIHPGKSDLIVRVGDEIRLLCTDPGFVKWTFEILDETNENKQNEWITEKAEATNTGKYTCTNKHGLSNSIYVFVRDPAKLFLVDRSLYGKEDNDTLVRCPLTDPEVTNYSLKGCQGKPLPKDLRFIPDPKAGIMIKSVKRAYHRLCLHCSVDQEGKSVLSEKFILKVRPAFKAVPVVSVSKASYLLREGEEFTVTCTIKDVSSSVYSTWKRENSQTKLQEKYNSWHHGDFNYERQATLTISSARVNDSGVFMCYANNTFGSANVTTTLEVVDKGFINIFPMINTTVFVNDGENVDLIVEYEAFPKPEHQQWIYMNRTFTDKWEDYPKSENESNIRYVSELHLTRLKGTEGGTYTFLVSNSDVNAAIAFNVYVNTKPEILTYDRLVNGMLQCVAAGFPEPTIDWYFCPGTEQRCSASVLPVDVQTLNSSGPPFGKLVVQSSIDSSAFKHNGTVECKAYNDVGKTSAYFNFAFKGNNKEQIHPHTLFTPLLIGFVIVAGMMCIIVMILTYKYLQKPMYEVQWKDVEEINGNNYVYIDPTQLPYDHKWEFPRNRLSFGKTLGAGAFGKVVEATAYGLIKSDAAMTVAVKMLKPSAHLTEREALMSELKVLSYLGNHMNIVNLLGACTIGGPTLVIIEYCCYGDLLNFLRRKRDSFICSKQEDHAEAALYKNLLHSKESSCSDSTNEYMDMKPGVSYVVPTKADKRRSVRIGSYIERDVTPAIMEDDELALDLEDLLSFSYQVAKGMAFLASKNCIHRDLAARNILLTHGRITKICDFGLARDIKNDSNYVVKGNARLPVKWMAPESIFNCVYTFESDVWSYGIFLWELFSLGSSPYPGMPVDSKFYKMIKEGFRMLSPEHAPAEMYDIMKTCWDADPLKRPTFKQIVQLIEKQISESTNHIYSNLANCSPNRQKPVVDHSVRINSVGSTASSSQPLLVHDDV
Sequence of Serine/threonine-protein kinase PLK3 (Homo sapiens) (Q9H4B4 whole entry, looked up): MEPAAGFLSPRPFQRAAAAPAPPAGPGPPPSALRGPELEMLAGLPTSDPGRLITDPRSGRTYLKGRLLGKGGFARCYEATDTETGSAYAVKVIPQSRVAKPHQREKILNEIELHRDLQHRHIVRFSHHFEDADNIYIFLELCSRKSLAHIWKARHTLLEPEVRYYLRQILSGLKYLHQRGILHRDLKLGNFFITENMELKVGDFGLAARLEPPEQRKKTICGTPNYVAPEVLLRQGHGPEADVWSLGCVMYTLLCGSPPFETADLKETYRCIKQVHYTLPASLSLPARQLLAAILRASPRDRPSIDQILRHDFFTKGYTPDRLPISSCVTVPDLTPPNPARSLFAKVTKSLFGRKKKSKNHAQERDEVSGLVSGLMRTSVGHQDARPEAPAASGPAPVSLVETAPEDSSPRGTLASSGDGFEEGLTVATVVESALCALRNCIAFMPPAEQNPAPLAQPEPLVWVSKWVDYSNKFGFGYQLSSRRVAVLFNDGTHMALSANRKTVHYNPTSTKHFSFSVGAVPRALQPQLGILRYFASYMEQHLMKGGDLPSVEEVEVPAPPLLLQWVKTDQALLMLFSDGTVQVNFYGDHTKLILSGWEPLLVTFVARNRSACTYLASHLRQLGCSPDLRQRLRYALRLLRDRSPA

Activity [1]: 92%
Activity [2]: 53%
Activity [3]: 69%
Activity [4]: 86%
Activity [5]: 100%
Ratio IC50 [6]: > 60
SMILES: CO[C@@H]1[C@H](N(C)C(=O)CCC(=O)NCCC(=O)NCCC(=O)NCCC(N)=O)C[C@H]2O[C@]1(C)n1c3ccccc3c3c4c(c5c6ccccc6n2c5c31)C(=O)NC4

Activity [7]: 4.1%
Activity [8]: 100%
Activity [9]: 95%
Activity [10]: 100%
Activity [11]: 17%
SMILES: CO[C@@H]1[C@H](N(C)C(=O)CCC(=O)NCCC(=O)NCCC(=O)NCCC(=O)NCCC(=O)NCCC(=O)NCCC(=O)NCCC(=O)N[C@H]2CSSC[C@@H](C(=O)NCC(N)=O)NC(=O)CNC(=O)[C@H](Cc3ccccc3)NC(=O)[C@H](C(C)C)NC(=O)[C@H](CCCNC(=N)N)NC(=O)[C@H](Cc3ccccc3)NC(=O)[C@H](C(C)C)NC2=O)C[C@H]2O[C@]1(C)n1c3ccccc3c3c4c(c5c6ccccc6n2c5c31)C(=O)NC4 ({Staurosporine-Suc-βAla-βAla-βAla-βAla-βAla-βAla-βAla}-CVFRVFGCG-NH2; disulfide 1-8)

Activity [12]: 100%
SMILES: CO[C@@H]1[C@H](N(C)C(=O)CCC(=O)NCCC(=O)NCCC(=O)NCCC(=O)NCCC(=O)NCCC(=O)NCCC(=O)NCCC(=O)N[C@H]2CNC(=O)C[C@@H](C(N)=O)NC(=O)CNC(=O)[C@H](Cc3ccccc3)NC(=O)[C@H](C(C)C)NC(=O)[C@H](CCCNC(=N)N)NC(=O)[C@H](Cc3ccccc3)NC(=O)[C@H](C(C)C)NC2=O)C[C@H]2O[C@]1(C)n1c3ccccc3c3c4c(c5c6ccccc6n2c5c31)C(=O)NC4 ({Staurosporine-Suc-βAla-βAla-βAla-βAla-βAla-βAla-βAla}-[Dap]VFRVFGD-NH2; lactam 1-8)
